Results taken from ChEMBL document CHEMBL4382230, “Structure-activity relationships, biological evaluation and structural studies of novel pyrrolonaphthoxazepines as antitumor agents” (Eur J Med Chem, 2019).
≈ marks a conversion by molar mass, not a printed value. Blank lines part the entries; values can stand above or below the compound they belong to. Calls of active or inactive are those of the source. No cut-off for these calls is given here.

Assays:
[1] = system: SCC-4; assay: Induction of apoptosis in human SCC4 cells at 50 uM after 48 hrs by Annexin V/propidium iodide staining-based flow cytometric analysis relative to control; format: functional
In short: (§1)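 Seeding density: NCI-H929 and Ca9.22 at 30×10^4 cells/mL, SCC4 at 15×10^4 cells/mL. Cells exposed 48 h to compound (500 nM; 50 μM in SCC4 for one compound) or vehicle (1% EtOH v/v). Annexin V/PI staining, flow cytometry, 10,000 cells gated on vehicle-treated cells. Three independent experiments, mean ± S.E.M, T-test.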

[2] = system: Ca9-22; assay: Cytotoxicity against human Ca9-22 cells after 72 hrs by MTT assay; format: functional, cell-based; conditions: Ca9-22, 72 h
[3] = system: Ca9-22; assay: Cytotoxicity against human Ca9-22 cells after 48 hrs by MTT assay; format: functional, cell-based; conditions: Ca9-22, 48 h
[4] = system: Ca9-22; assay: Induction of apoptosis in human Ca9-22 cells at 500 nM after 48 hrs by Annexin V/propidium iodide staining-based flow cytometric analysis relative to control; format: functional, cell-based; in short: as §1
[5] = system: SCC-4; assay: Cytotoxicity against human SCC4 cells after 48 hrs by MTT assay; format: functional, cell-based; conditions: SCC-4, 48 h
In short: (§2)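 Cells (NCI-H929 in RPMI-1640 GlutaMAX; SCC4 in DMEM GlutaMAX; 10% FBS, 37 °C, 5% CO2) treated with increasing concentrations for 48 h. IC50 is the mean of three independent experiments.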

[6] = system: NCI-H929; assay: Cytotoxicity against human NCI-H929 cells after 48 hrs by MTT assay; format: functional, cell-based; conditions: NCI-H929, 48 h; in short: as §2
[7] = system: Ca9-22; assay: Cytotoxicity against human Ca9-22 cells after 24 hrs by MTT assay; format: functional, cell-based; conditions: Ca9-22, 24 h
[8] = system: NCI-H929; assay: Induction of apoptosis in human NCI-H929 cells at 500 nM after 48 hrs by Annexin V/propidium iodide staining-based flow cytometric analysis relative to control; format: functional; in short: as §1
[9] = system: B16-F1; assay: Cytotoxicity against mouse B16-F1 cells assessed as reduction in cell survival at 0.1 to 10 uM after 18 hrs by MTT assay; format: functional, cell-based
In short: (§3)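 Seeded at 2,500 cells/well in medium with 10% serum. After adhesion, exposed to 0.1, 1 and 10 μM in medium with 5% serum for 18 h. Medium then replaced with fresh medium containing 1.2 mM MTT for 4 h; formazan dissolved in DMSO, absorbance at 540 nm. Results given as % of basal response.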

[10] = system: NIH3T3; assay: Cytotoxicity against mouse NIH/3T3 cells harboring MDR G185 after 48 hrs by MTT assay; format: functional, cell-based; conditions: NIH3T3, 48 h
In short: (§4)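 Cells seeded at 12,000 to 17,000 per well depending on line, incubated overnight, then given serial dilutions of ligand for 48 h. MTT at 2.5 mg/mL added for 4 h at 37 °C, formazan solubilized overnight (10% SDS, 45% dimethylformamide, pH 5.5), absorbance read at 595/690 nm. IC50 from log-dose response curves; mean ± SE of three independent assays.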

[11] = system: HCC827; assay: Induction of apoptosis in human HCC827 cells assessed as reduction in cyclin D1 expression at 10 uM after 18 hrs by Western blot analysis; format: functional, cell-based
In short: (§5)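 PC9 and HCC827 maintained in DMEM with 10% FBS, then exposed to 10 μM compound for 18 h in 5% serum. Caspase 3 activation and cell cycle proteins examined by western blot.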

[12] = system: HL-60; assay: Induction of autophagy in human HL60 cells assessed as increase in LC3B-2 levels at 10 uM after 105 mins in presence of lysosomal inhibitor chloroquine by immunoblot analysis; format: functional, cell-based
In short: (§6)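 HL-60 in serum-supplemented RPMI 1640, or starved in Earle's Balanced Salts for 15 min beforehand, then treated with 10 μM compound with or without 40 μM chloroquine for 1 h 45 min or 16 h. LC3B-II measured by immunoblot, densitometry normalized to actin, three independent experiments, Student's T-test.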

[13] = Apparent solubility of compound in sodium phosphate buffer at 15 uM after 20 mins; format: physicochemical
[14] = system: HL-60; assay: Induction of autophagy in serum starved human HL60 cells assessed as increase in LC3B-2 levels at 10 uM after 105 mins by immunoblot analysis; format: functional, cell-based; in short: as §6
[15] = Ratio of IC50 for human A2780AD cells to IC50 for human A2780 cells; format: functional
In short: (§7)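 Relative resistance: IC50 in the P-gp overexpressing resistant line divided by IC50 in the parental line. Both IC50s came from the 48 h MTT assay (serial dilutions, absorbance at 595/690 nm, log-dose response curves, three independent assays).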

[16] = system: PC-9; assay: Cytotoxicity against human PC9 cells assessed as reduction in cell survival at 0.1 to 10 uM after 18 hrs by MTT assay; format: functional, cell-based; in short: as §3
[17] = biological target: T1, Tubulin (Homo sapiens) (UniProt P68371+Q9H4B7+P0DPH7+P68366+Q13509+Q71U36+P04350+Q3ZCM7+P07437+P68363+Q9BQE3+Q6PEY2+Q13885+Q9BVA1+Q9BUF5); assay: Binding affinity to tubulin (unknown origin) by analytical ultracentrifugation
[18] = Ratio of IC50 for mouse NIH/3T3 cells harboring MDR G185 to IC50 for mouse NIH/3T3 cells; in short: as §7
[19] = system: SCC-4; assay: Induction of apoptosis in human SCC4 cells at 500 nM after 48 hrs by Annexin V/propidium iodide staining-based flow cytometric analysis relative to control; format: functional; in short: as §1
[20] = system: HCC827; assay: Induction of apoptosis in human HCC827 cells assessed as increase in p21 expression at 10 uM after 18 hrs by Western blot analysis; format: functional, cell-based; in short: as §5
[21] = system: HCC827; assay: Induction of apoptosis in human HCC827 cells assessed as increase in caspase-3 expression at 10 uM after 18 hrs by Western blot analysis; format: functional, cell-based; in short: as §5
[22] = Solubility of compound in pH 7.4 aqueous solution after 12 hrs by HPLC analysis; format: physicochemical
In short: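 Water solubility at pH 7.4 measured by HPLC analysis.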

[23] = system: A549; assay: Cytotoxicity against human A549 cells assessed as reduction in cell survival at 0.1 to 10 uM after 18 hrs by MTT assay; format: functional, cell-based; in short: as §3
[24] = system: HCC827; assay: Cytotoxicity against human HCC827 cells assessed as reduction in cell survival at 0.1 to 10 uM after 18 hrs by MTT assay; format: functional, cell-based; in short: as §3
[25] = Cytotoxicity against human A2780AD cells after 48 hrs by MTT assay; format: functional, cell-based; in short: as §4
[26] = system: HL-60; assay: Cell cycle arrest in human HL60 cells assessed as accumulation of cells at G2/M phase at 10 uM after 24 hrs by propidium iodide staining-based flow cytometric analysis; format: functional
In short: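 HL-60 exposed to 10 μM for 24 h, vehicle 0.1% DMSO. Cells plated at 2×10^5 cells/mL, stained in PBS with 0.1% sodium citrate, 0.1% NP40 and propidium iodide for 30 min at room temperature in the dark. DNA content by flow cytometry; G2/M fraction reported.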

[27] = system: B16-F10; assay: Cytotoxicity against mouse B16F10 cells assessed as reduction in cell survival at 0.1 to 10 uM after 18 hrs by MTT assay; format: functional, cell-based; in short: as §3
[28] = biological target: T1, Tubulin (Homo sapiens); assay: Inhibition of tubulin (unknown origin) polymerization at 27.5 uM measured over 70 mins by turbidity method; format: protein-complex assay
In short: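 Tubulin at 25 µM in GAB buffer (10 mM sodium phosphate, 30% glycerol, 1 mM EGTA, 6 mM MgCl2, 1 mM GTP, pH 6.7) with 27.5 µM compound or DMSO vehicle. Turbidity is read at 355 nm for 70 min at 37 °C. Data are normalized to the initial stable absorbance plateau to correct for compound absorbance.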

[29] = system: PC-9; assay: Induction of apoptosis in human PC9 cells assessed as increase in p21 expression at 10 uM after 18 hrs by Western blot analysis; format: functional, cell-based; in short: as §5
[30] = system: NB-4; assay: Cell cycle arrest in human NB4 cells assessed as accumulation of cells at G1 phase after 24 hrs by propidium iodide staining-based flow cytometric analysis; format: functional
In short: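 NB4 cultured at 37 °C, 5% CO2 in RPMI-1640 with 10% heat-inactivated FBS. Treated at 50 and 100 nM, 1 and 10 μM for 24 h. Cells fixed/permeabilized in 70% ethanol overnight at 4 °C, then given RNase and 20 μg/ml PI for 30 min. Doublets excluded, 20,000 events per sample; cell-cycle phase distribution analysed.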

[31] = system: PC-9; assay: Induction of apoptosis in human PC9 cells assessed as reduction in cyclin D1 expression at 10 uM after 18 hrs by Western blot analysis; format: functional, cell-based; in short: as §5
[32] = system: PC-9; assay: Induction of apoptosis in human PC9 cells assessed as increase in caspase-3 expression at 10 uM after 18 hrs by Western blot analysis; format: functional, cell-based; in short: as §5
[33] = Solubility of compound in pH 3 aqueous solution after 12 hrs by HPLC analysis; format: physicochemical
[34] = system: NIH3T3; assay: Cytotoxicity against mouse NIH/3T3 cells after 48 hrs by MTT assay; format: cell-based; conditions: NIH3T3, 48 h; in short: as §4
[35] = system: A2780; assay: Cytotoxicity against human A2780 cells after 48 hrs by MTT assay; format: functional, cell-based; conditions: A2780, 48 h; in short: as §4
[36] = system: HCC827; assay: Cytotoxicity against human HCC827 cells assessed as reduction in cell survival at 0.1 to 10 uM after 50 to 60 hrs by MTT assay; format: functional, cell-based

SMILES: CC(=O)OC1=C(c2ccccc2-c2ccccc2)Oc2ccccc2-n2cccc21
Activity [1]: >40%
IC50 [2]: 4500 nM
IC50 [3]: 6300 nM
Activity [4]: inactive
IC50 [5]: 9370 nM
IC50 [6]: > 50000 nM
IC50 [7]: 8000 nM

solubility at 20 min, 15 µM [13]: 0.62 µM (≈ 0.259 µg/mL)
Kb [17]: 4.4 ×10⁷ /M
solubility at 12 h [22]: 26 µM (≈ 10.9 µg/mL)
inhibition [28]: Active
solubility at 12 h [33]: 29.4 µM (≈ 12.3 µg/mL)
SMILES: CC(=O)OC1=C(c2cccc3ccccc23)Oc2cc3ccccc3cc2-n2cccc21
Activity [8]: >40%
Activity [9]: Active
IC50 [10]: 306 nM
Activity [11]: Active
Activity [12]: Active
IC50 [2]: 83 nM
Activity [14]: Active
Ratio IC50 [15]: 0.96
Activity [16]: Active
IC50 [3]: 170 nM
Ratio IC50 [18]: 2.42
Activity [19]: >40%
Activity [20]: Active
Activity [21]: Active
Activity [23]: Active
Activity [24]: Active
IC50 [25]: 240 nM
Activity [26]: Active
Activity [27]: Active
Activity [29]: Active
Activity [30]: Dose-dependent effect
Activity [31]: Active
Activity [32]: Active
IC50 [5]: 160 nM
IC50 [34]: 126 nM
IC50 [6]: 376 nM
IC50 [35]: 249 nM
IC50 [7]: 210 nM
Activity [36]: inactive
